ChEMBL document CHEMBL1150223, “Neuroprotective constituents from Hedyotis diffusa” (2001)

Columns and labels:
Assay type in all cases: functional
Details in all cases: read-out: Activity
[1] = Neuroprotective activity against glutamate-stimulated rat cortical cells assessed as cell viability at 1 uM after 1 hr by LDH assay relative to control
How it was run: (§1)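 Mixed cortical cultures from 17- to 19-day fetal Sprague-Dawley rats, grown 2 weeks in DMEM/10% FCS, with 5-fluorodeoxyuridine 50 µM from day 3. Cells were washed, given sample in DMSO (0.1% final) for 1 h, then 50 µM glutamate plus sample for 24 h. Medium LDH was read at 450 nm. Viability is relative to glutamate-only and vehicle control; mean ± SEM, three experiments.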

[2] = Neuroprotective activity against glutamate-stimulated rat cortical cells assessed as cell viability at 0.1 uM after 1 hr by LDH assay relative to control; how it was run: as §1
[3] = Neuroprotective activity against glutamate-stimulated rat cortical cells assessed as cell viability at 10 uM after 1 hr by LDH assay relative to control; how it was run: as §1

SMILES | viability at 1 µM [1] [%] | viability at 0.1 µM [2] [%] | viability at 10 µM [3] [%]
COC(=O)C1=CO[C@@H](O[C@@H]2O[C@H](CO)[C@@H](O)[C@H](O)[C@H]2O)[C@@H]2C(CO)=C[C@@H](OC(=O)/C=C/c3ccc(OC)cc3)[C@H]12 | 71.8 | 65.4 | 52.8
O=c1c(O[C@@H]2O[C@H](CO)[C@H](O)[C@H](O)[C@H]2O[C@@H]2O[C@H](CO)[C@@H](O)[C@H](O)[C@H]2O)c(-c2ccc(O)c(O)c2)oc2cc(O)cc(O)c12 | 66 | 48.2 | 54
COC(=O)C1=CO[C@@H](O[C@@H]2O[C@H](CO)[C@@H](O)[C@H](O)[C@H]2O)[C@@H]2C(CO)=C[C@@H](OC(=O)/C=C\c3ccc(O)cc3)[C@H]12 | 25.7 | 6.9 | 6.3
O=c1c(O[C@@H]2O[C@H](CO)[C@H](O)[C@H](O)[C@H]2O[C@@H]2O[C@H](CO)[C@@H](O)[C@H](O)[C@H]2O)c(-c2ccc(O)cc2)oc2cc(O)cc(O)c12 | 27 | 4.6 | 25.2
COc1cc(/C=C/C(=O)OC[C@H]2O[C@@H](O[C@H]3[C@H](Oc4c(-c5ccc(O)c(O)c5)oc5cc(O)cc(O)c5c4=O)O[C@H](CO)[C@H](O)[C@@H]3O)[C@H](O)[C@@H](O)[C@@H]2O)ccc1O | 72.9 | 62.7 | 75
COC(=O)C1=CO[C@@H](O[C@@H]2O[C@H](CO)[C@@H](O)[C@H](O)[C@H]2O)[C@@H]2C(CO)=C[C@@H](OC(=O)/C=C\c3ccc(OC)cc3)[C@H]12 | 54.6 | 28.8 | 23.7
COc1cc(/C=C/C(=O)OC[C@H]2O[C@@H](O[C@H]3[C@H](Oc4c(-c5ccc(O)c(O)c5)oc5cc(O)cc(O)c5c4=O)O[C@H](CO)[C@@H](O)[C@@H]3O)[C@H](O)[C@@H](O)[C@@H]2O)ccc1O | 71.5 | 62.9 | 73.7
COc1cc(/C=C/C(=O)OC[C@H]2O[C@@H](O[C@H]3[C@H](Oc4c(-c5ccc(O)cc5)oc5cc(O)cc(O)c5c4=O)O[C@H](CO)[C@H](O)[C@@H]3O)[C@H](O)[C@@H](O)[C@@H]2O)ccc1O | 66.9 | 25.2 | 25.2
COC(=O)C1=CO[C@@H](O[C@@H]2O[C@H](CO)[C@@H](O)[C@H](O)[C@H]2O)[C@@H]2C(CO)=C[C@@H](OC(=O)/C=C/c3ccc(O)cc3)[C@H]12 | 62.2 | 14.5 | 26.8
